Series [1] has as its target Voltage-gated inwardly rectifying potassium channel KCNH2 (Homo sapiens, UniProt Q12809). Nature of the series: (§1) Displacement of [3H]astemizole from human ERG expressed in HEK293 cells.
Another series concerns the target hERG (KCNH2) (Homo sapiens, UniProt Q12809). Described as §1. As to conditions: human, HEK293 cells expressing human ERG, probe [3H]astemizole.
Series [2] relates to Rattus norvegicus. Nature of the series: Anticonvulsant activity in Sprague-Dawley rat assessed as inhibition of electroshock-induced tonic hind limb extension at 100 mg/kg, ip administered 30 mins before electroshock. More on the design: dose 100 mg/kg. Format: functional, organism-based. As to conditions: Hindlimb. The essentials: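 Male Sprague–Dawley rats, 100–125 g, with 1% lidocaine dropped into each conjunctiva before maximal electroshock. Compound given ip in DMSO 30 min before the stimulus. Tested on three consecutive days: untreated on days 1 and 3, compound on day 2. Duration of tonic hind limb extension scored visually. Vehicle served as negative control and carbamazepine 60 mg/kg as positive control. ANOVA with Bonferroni post hoc test.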

Series [3] relates to Rattus norvegicus. Nature of the series: Effect on locomotor activity in Sprague-Dawley rat at 300 mg/kg, ip. It is filed as functional, organism-based. More on the design: dose 300 mg/kg. The essentials:
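Sprague–Dawley rats, 100–200 g, habituated to the room for ≥30 min. Basal activity recorded for 1 h in infrared photobeam activity chambers. Animals then dosed ip and returned to the chamber for 2 h; total horizontal activity recorded. Daily controls were vehicle (negative) and 0.3 mg/kg MK-801 ip in saline (positive). ANOVA with Dunnett's post hoc test.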

A further series has as its system Brain. Nature of the series: Drug level in rat brain at 30 mg/kg, ip by LC-MS/MS analysis. Format: ADME, organism-based. More on the design: dose 30 mg/kg, route intraperitoneal. The essentials:
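Rats, n = 3 per dose, given 30 mg/kg ip in 2% dimethyl acetamide/98% 5% 2-hydroxypropyl cyclodextrin after overnight fasting. Brain weighed and homogenized on ice in 50 mM phosphate buffer. Homogenate extracted with 5 volumes of cold acetonitrile, then centrifuged. Parent compound quantified by LC-MS/MS in MRM mode against a standard curve.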

The nature of series [4]: Protein binding in mouse plasma. The settings on record: read-out: PPB (converted). It is filed as ADME, cell-free.
The target of series [5] is T1, Adrenergic receptor alpha-1 (Rattus norvegicus, UniProt P15823+P23944+P43140).
T1 sequence (P15823 whole entry): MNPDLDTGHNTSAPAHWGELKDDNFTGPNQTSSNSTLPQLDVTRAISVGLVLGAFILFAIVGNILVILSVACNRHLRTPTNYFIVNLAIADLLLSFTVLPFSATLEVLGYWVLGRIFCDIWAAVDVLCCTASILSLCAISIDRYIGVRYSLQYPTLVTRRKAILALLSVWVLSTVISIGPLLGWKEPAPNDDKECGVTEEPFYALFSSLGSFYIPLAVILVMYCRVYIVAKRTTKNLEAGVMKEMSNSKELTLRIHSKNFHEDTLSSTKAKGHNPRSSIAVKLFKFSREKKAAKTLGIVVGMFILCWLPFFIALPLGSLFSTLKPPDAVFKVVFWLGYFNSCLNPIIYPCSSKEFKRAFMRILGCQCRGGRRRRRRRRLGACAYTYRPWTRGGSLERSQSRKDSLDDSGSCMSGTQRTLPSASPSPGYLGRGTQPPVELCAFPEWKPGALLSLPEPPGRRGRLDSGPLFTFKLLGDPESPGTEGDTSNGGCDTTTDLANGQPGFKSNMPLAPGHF
T1 sequence (P23944 whole entry): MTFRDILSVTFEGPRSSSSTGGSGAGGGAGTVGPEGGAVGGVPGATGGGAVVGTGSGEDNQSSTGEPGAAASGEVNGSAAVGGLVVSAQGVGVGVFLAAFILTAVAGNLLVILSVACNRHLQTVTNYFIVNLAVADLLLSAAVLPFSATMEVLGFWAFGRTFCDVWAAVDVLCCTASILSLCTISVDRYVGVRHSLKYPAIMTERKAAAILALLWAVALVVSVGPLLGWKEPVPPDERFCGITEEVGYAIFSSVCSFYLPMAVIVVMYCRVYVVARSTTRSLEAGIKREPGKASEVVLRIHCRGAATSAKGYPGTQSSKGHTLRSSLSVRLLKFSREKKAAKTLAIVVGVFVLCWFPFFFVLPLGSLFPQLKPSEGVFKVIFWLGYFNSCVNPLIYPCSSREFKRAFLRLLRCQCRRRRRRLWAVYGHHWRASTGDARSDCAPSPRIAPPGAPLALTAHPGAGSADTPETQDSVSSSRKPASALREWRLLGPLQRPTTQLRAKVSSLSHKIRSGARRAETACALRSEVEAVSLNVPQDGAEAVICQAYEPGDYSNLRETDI
T1 sequence (P43140 whole entry): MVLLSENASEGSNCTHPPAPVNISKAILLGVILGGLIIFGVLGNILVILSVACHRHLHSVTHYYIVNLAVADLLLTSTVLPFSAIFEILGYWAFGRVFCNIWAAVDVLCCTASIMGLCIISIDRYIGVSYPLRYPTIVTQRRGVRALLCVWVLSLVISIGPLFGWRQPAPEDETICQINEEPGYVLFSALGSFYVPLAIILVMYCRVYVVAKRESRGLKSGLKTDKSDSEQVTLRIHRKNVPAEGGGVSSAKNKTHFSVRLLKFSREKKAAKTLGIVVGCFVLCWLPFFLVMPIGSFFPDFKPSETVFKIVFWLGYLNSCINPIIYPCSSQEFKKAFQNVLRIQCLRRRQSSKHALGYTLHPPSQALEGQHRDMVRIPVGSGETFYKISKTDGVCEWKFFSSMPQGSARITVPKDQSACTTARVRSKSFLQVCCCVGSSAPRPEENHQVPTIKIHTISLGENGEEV
In words: Displacement of [3H]prazosin from alpha1 adrenergic receptor in rat brain. Format: tissue-based. An outline of the steps:
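Rat brain membranes; displacement of [3H]-prazosin at 4–6 concentrations, each point in duplicate. IC50 from displacement curves fitted by nonlinear least-squares regression.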
(In general: Loss of bound radioactivity is the signal in a displacement assay; it reports binding, not function.)

The target of series [6] is Glutamate NMDA receptor; GRIN1/GRIN2B (Homo sapiens) (UniProt Q05586+Q13224). In words: Inhibition of human NR1/NR2B receptor.
Series [7] has as its target Glutamate receptor 4 (Rattus norvegicus) (UniProt P19493). In words: Inhibition of rat recombinant GluR4 expressed in Xenopus oocytes assessed as inhibition of kainate-induced evoked current at 3 uM by two electrode voltage clamp method. Format: cell-based. The settings on record: Oocyte. The essentials: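 Xenopus oocytes injected with 5–10 ng rat receptor cRNA and kept in Barth's solution at 18 °C. Two-electrode voltage clamp at −40 mV and 23 °C, 2–7 days after injection, in 90 NaCl/1 KCl/10 HEPES/0.5 BaCl2 mM at pH 7.3 or 7.6. Agonists: 50 μM kainate for GluR3, GluR4 and GluR2/3; 3 nM domoate for GluR6; 100 μM AMPA for GluR6/KA1. Current expressed as % of control; paired t test.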
Background: Two-electrode voltage clamp holds a large cell at a set potential and records current.

Series [8] relates to Neuron. Nature of the series: Inhibition of tetrodotoxin-sensitive voltage-gated sodium current in E17 Sprague-Dawley rat neurons at 3 uM at holding potential of […] by whole cell patch clamp method. Format: functional. (In general: The patch-clamp technique gives a direct electrical read-out from membranes.)
Series [9] relates to Neuron. In words: Inhibition of voltage-gated potassium current in E17 Sprague-Dawley rat neurons at 3 uM by whole cell patch clamp method. Format: functional.
Series [10] in a line: Inhibition of L-type calcium channel.
A short description of series [11]: Inhibition of N-type calcium channel.
The species named for a further series is Mus musculus. The settings on record: 3 uM.

Active and inactive are the calls of the source. No cut-off for these calls is given here.

Glutamate receptor 4 (Rattus norvegicus), sequence (P19493 whole entry): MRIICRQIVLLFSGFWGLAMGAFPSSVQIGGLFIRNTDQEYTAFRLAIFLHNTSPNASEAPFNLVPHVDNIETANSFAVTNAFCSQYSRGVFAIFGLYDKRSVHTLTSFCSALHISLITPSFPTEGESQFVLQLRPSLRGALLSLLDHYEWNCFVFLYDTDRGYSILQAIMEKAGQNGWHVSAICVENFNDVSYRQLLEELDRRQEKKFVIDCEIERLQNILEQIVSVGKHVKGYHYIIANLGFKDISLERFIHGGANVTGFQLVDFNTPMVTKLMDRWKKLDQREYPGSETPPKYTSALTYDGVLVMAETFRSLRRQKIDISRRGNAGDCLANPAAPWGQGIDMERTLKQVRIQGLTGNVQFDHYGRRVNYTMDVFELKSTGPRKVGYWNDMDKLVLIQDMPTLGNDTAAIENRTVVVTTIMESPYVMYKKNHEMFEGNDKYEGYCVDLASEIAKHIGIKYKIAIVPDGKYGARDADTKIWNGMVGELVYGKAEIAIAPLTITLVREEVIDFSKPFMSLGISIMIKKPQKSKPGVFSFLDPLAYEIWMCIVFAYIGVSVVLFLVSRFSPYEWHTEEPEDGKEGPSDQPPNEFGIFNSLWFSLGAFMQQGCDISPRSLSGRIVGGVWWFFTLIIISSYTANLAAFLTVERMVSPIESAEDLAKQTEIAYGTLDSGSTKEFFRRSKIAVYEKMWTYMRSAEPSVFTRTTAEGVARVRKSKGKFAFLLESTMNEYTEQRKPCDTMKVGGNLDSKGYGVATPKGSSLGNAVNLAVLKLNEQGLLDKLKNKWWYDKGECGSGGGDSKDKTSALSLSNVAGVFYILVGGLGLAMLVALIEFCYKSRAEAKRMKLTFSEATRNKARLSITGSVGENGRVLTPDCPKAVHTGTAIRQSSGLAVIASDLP
Voltage-gated inwardly rectifying potassium channel KCNH2, sequence (Q12809 whole entry): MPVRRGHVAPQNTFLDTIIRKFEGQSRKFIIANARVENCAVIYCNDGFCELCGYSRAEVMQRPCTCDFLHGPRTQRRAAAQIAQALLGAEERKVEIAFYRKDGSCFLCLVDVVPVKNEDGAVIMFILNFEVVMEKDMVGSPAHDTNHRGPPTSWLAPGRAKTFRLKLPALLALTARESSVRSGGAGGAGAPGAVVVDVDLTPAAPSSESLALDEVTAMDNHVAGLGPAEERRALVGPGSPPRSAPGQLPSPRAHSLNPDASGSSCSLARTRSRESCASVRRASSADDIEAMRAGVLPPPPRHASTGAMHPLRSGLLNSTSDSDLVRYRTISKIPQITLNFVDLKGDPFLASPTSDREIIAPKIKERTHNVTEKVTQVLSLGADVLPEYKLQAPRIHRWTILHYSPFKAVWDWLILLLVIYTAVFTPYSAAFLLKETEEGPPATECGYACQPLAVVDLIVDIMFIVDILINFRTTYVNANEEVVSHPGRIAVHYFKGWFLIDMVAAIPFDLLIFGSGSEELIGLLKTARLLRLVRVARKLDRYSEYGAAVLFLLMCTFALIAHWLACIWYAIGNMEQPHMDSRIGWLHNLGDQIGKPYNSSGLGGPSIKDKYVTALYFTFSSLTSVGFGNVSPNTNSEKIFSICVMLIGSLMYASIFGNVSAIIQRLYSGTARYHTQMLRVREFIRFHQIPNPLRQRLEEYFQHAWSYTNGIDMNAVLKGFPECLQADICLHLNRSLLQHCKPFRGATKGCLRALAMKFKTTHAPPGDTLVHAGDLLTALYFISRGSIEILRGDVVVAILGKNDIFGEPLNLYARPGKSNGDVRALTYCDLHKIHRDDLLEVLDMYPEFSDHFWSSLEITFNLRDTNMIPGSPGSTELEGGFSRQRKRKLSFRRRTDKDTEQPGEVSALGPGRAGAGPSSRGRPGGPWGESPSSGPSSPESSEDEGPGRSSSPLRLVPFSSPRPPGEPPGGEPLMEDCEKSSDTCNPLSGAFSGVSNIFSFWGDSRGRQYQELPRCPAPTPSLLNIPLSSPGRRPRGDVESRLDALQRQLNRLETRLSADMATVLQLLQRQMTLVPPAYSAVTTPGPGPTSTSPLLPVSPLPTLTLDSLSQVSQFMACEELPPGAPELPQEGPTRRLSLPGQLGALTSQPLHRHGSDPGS
hERG (KCNH2), sequence (Q12809 whole entry): as above

The IC50 is the point on the concentration scale where inhibition reaches its midpoint. A word on the IC20: it is the concentration needed for an effect of 20%. Lower therefore signals an effect from little substance. As usually defined, the inhibition is the drop in the measured response relative to a control, in per cent. As to `CS(=O)(=O)Nc1ccc(OC[C@@H](O)CNCCc2ccc(Cl)c(Cl)c2)cc1`, the IC50 was 0.73 µM in series [1], 2.4 µM in series [5], greater than 5 µM in series [10] and greater than 5 µM in series [11]. Besides, at hERG (KCNH2), the IC20 is greater than 0.174 µM. Further, in the series with Rattus norvegicus [2], the result was Active. Further, the outcome (in the series on Rattus norvegicus [3]; in series [7]) was inactive. Besides, the concentration with Brain stood at 170 nM. Also, the fraction unbound in [4] is 0.12. Further, the Activity in series [6] is 53 nM; with Neuron [8] it was 1.27 nanoampere; in the series on Neuron [9], 0.72 nanoampere. Besides, in the series filed under Mus musculus, the inhibition worked out at 102%.

(Values after ChEMBL document CHEMBL1140127, “Enantiomeric propanolamines as selective N-methyl-D-aspartate 2B receptor antagonists” (J Med Chem, 2008).)
